In ChEMBL document CHEMBL5241063, “Synthetic and medicinal perspective of quinolines as antiviral agents” (Eur J Med Chem, 2021):

Assays:
[1] = tested on: enterovirus D68; experiment: Antiviral activity against Enterovirus D68 US/KY/14-18953 infected in human RD cells assessed as reduction in virus induced cytopathic effect; type: functional, organism-based; details: Enterovirus D, US/KY/14-18953, RD
[2] = Selectivity index, ratio of CC50 for cytotoxicity against human RD cells to EC50 for antiviral activity against Enterovirus D68 US/KY/14-18953 infected in human RD cells; type: toxicity, cell-based; details: read-out: Ratio CC50/EC50
[3] = Inhibition of HIV-1 integrase; set-up: species or system Human immunodeficiency virus 1
[4] = tested on: Human immunodeficiency virus 1; experiment: Antiviral activity against HIV-1 IIIB infected in human MT2 cells assessed as inhibition of viral replication by p24 ELISA method; type: functional, organism-based; details: Human immunodeficiency virus 1, IIIB
[5] = tested on: Human immunodeficiency virus 1; experiment: Antiviral activity against HIV-1 92US657 infected in human MT2 cells assessed as inhibition of viral infection; type: functional, organism-based; details: Human immunodeficiency virus 1, 92US657, MT2
[6] = tested on: Human immunodeficiency virus 1; experiment: Antiviral activity against HIV-1 infected in human CEM-SS cells assessed as reduction in virus induced cytopathic effect by XTT assay; type: functional, organism-based; details: Human immunodeficiency virus 1, CEM-SS
[7] = Cytotoxicity against human CEM-SS cells assessed as inhibition of cell growth; type: toxicity, cell-based
[8] = tested on: Human immunodeficiency virus 1; experiment: Antiviral activity against HIV-1 infected in human HeLa P4 cells assessed as inhibition of viral particles production; type: functional, organism-based; details: Human immunodeficiency virus 1, HeLaP4
[9] = tested on: Human immunodeficiency virus 1; experiment: Anti-HIV activity against HIV-1 NL4.3 infected in human MT2 cells measured after 48 hrs by luminescence based assay; type: functional, organism-based; details: Human immunodeficiency virus 1, NL4.3, MT2, 48 h
[10] = tested on: Human immunodeficiency virus 1; experiment: Antiviral activity against HIV-1 infected in human H9 cells assessed as inhibition of viral replication; type: functional, organism-based; details: Human immunodeficiency virus 1, H9
[11] = tested on: Zika virus; experiment: Antiviral activity against ZIKV PRVABC59; type: functional, organism-based
In short: (§1)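 Human glioblastoma SNB-19 cells were infected with ZIKV strain PRVABC59 at MOI 1. Virus production was measured by titer assay in Vero cells. Niclosamide served as positive and quality control in each antiviral assay.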

[12] = (§2) Cytotoxicity against human SNB-19 cells incubated for 24 hrs; type: toxicity, cell-based; details: SNB-19 cells
[13] = (§3) Cytotoxicity against african green monkey Vero cells incubated for 48 hrs; type: toxicity, cell-based; details: chlorocebus sabaeus, Vero cells
[14] = Selectivity index, ratio of CC50 for cytotoxicity against human SNB-19 cells to EC50 for antiviral activity against ZIKV PRVABC59; type: toxicity, cell-based; details: read-out: Ratio CC50/EC50; in short: as §1
[15] = Selectivity index, ratio of CC50 for cytotoxicity against african green monkey Vero cells to EC50 for antiviral activity against ZIKV PRVABC59; type: toxicity, cell-based; details: read-out: Ratio CC50/EC50
[16] = tested on: dengue virus type 2; experiment: Antiviral activity against Dengue virus serotype 2 infected in african green monkey Vero cells assessed as reduction in virus yield preincubated for 1 hr followed by replacement with medium containing compounds and measured after 48 hrs by crystal violet staining based plaque assay; type: functional, organism-based
[17] = Cytotoxicity against african green monkey Vero cells incubated for 48 hrs by CellTiter-Glo luminescence based assay; type: toxicity, cell-based; details: chlorocebus sabaeus
[18] = tested on: Ebolavirus; experiment: Antiviral activity against recombinant VSV-deltaG pseudotyped GFP-tagged EBOV infected in human Huh-7 cells preincubated with cells for 1 hr followed by viral infection and measured after 16 hrs by […] assay; type: functional, organism-based; details: Orthoebolavirus
[19] = tested on: SNB-19; experiment: as §2; type: toxicity, cell-based; details: snb-19, 24 h
[20] = tested on: Vero; experiment: as §3; type: toxicity, cell-based; details: chlorocebus sabaeus, vero, 48 h
[21] = Selectivity index, ratio of CC50 for cytotoxicity against human Huh-7 cells to IC50 for antiviral activity against recombinant VSV-deltaG pseudotyped GFP-tagged EBOV infected in human Huh-7 cells; type: toxicity, cell-based; details: read-out: Ratio CC50/IC50
[22] = tested on: Human immunodeficiency virus 1; experiment: Anti-HIV activity against HIV-1 NL4.3 infected in human MT2 cells measured after 7 days by MTT assay; type: functional, organism-based; details: Human immunodeficiency virus 1, NL4.3, MT2, 168 h
[23] = target: Human immunodeficiency virus type 1 reverse transcriptase (Human immunodeficiency virus 1, UniProt Q72547); experiment: Inhibition of HIV-1 reverse transcriptase incubated for 90 mins by liquid scintillation counting analysis
[24] = Cytotoxicity against human RD cells by neutral red method; type: toxicity, cell-based
[25] = Cytotoxicity against african green monkey Vero E6 cells by CCK8 assay; type: toxicity, cell-based, Vero C1008; details: chlorocebus sabaeus

Compound: O=C(NCCN1CCCC1)c1cc(Oc2cccs2)nc2ccccc12
- EC50 [1]: 0.06 µM
- selectivity ratio [2]: > 600

Compound: O=C(NCc1ccc(O)c(O)c1O)c1ccc2ccc(C(=O)O)c(O)c2n1
- IC50 [3]: 1.5 µM

Compound: CN(C)CCNC(=O)c1cc(Oc2cccs2)nc2ccccc12
- EC50 [1]: 0.04 µM
- selectivity ratio [2]: > 600

Compound: Cc1cccc2cc(/C=C3\NC(=O)N(Cc4ccccc4)C3=O)c(Cl)nc12
- EC50 [4]: 0.148 µM
- EC50 [5]: 0.52 µM

Compound: COc1ccc2nc(OC)c(/C=C3\NC(=O)N(Cc4ccccc4)C3=O)cc2c1
- EC50 [4]: 0.27 µM
- EC50 [5]: 0.52 µM

Compound: C=CC(C)(C)C1(CC=C(C)C)C(=O)Nc2ccccc2C1OCC=C(C)C (centres undefined)
- EC50 [6]: 1.64 µM
- IC50 [7]: 26.9 µM

Compound: COc1cc(/C=C/c2ccc3c(C(=O)O)cc(C(=O)O)c(O)c3c2)cc(O)c1O
- IC50 [8]: 1.6 µM

Compound: COc1nc2ccccc2cc1/C=C1\NC(=O)N(CCc2ccccc2)C1=O
- EC50 [4]: 0.42 µM
- EC50 [5]: 0.52 µM

Compound: Nc1cccc([C@@H]2C[C@H](N3CCCC3=O)c3ccccc3N2)c1
- IC50 [9]: 50 µM

Compound: O=C1N/C(=C\c2cccc3ccccc23)C(=O)N1Cc1ccccc1
- EC50 [4]: 1.52 µM
- EC50 [5]: 0.52 µM

Compound: COc1cc(NC(=O)c2ccc3ccc(C(=O)O)c(O)c3n2)cc(O)c1O
- IC50 [3]: 6.5 µM

Compound: COc1ccc2nc(Cl)c(/C=C3\NC(=O)N(Cc4ccccc4)C3=O)cc2c1
- EC50 [4]: 1.96 µM
- EC50 [5]: 0.52 µM

Compound: Cc1ccc2nc(Cl)c(/C=C3\NC(=O)N(CCc4ccccc4)C3=O)cc2c1
- EC50 [4]: 22.8 µM
- EC50 [5]: 0.5 µM

Compound: O=C(O)/C=C\c1cc(C(=O)O)c(O)c2cc(/C=C/c3ccc(O)c(O)c3)ccc12
- IC50 [8]: 35 µM

Compound: O=C(O)c1ccc2ccc(/C=C/c3ccccc3)nc2c1O
- IC50 [3]: 5.3 µM

Compound: COc1ccc2nc(OC)c(/C=C3\NC(=O)N(CCc4ccccc4)C3=O)cc2c1
- EC50 [4]: 1.51 µM
- EC50 [5]: 0.52 µM

Compound: O=C(NNc1ccc([N+](=O)[O-])cc1[N+](=O)[O-])c1ccc2ccc(C(=O)O)c(O)c2n1
- IC50 [3]: 3 µM

Compound: COc1cc(/C=C/c2ccc3ccc(C(=O)O)c(O)c3n2)cc(O)c1O
- IC50 [3]: 0.7 µM

Compound: C=CC(C)(C)C1(CC=C(C)C)C(=O)Nc2ccccc2C1=O (centres undefined) [BUCHAPINE]
- IC50 [7]: 29 µM

Compound: COc1c2[nH]c3occc3c(OC)c-2ccc1=O [HAPLOPINE]
- EC50 [10]: < 5.85 µM

Compound: COc1nc2ccccc2cc1/C=C1\NC(=O)N(Cc2ccccc2)C1=O
- EC50 [4]: 1.41 µM
- EC50 [5]: 0.52 µM

Compound: COc1cc2c(c(OC)c1)[C@@H](N1CCCC1=O)C[C@@H](c1cccc(N)c1)N2
- IC50 [9]: 50 µM

Compound: C=C1CC[C@H]2[C@@](C)(CCC(O)[C@@]2(C)CO)[C@@H]1C/C=C1/C(=O)OC[C@H]1Oc1cccc2cccnc12 (some centres undefined)
- EC50 [11]: 11 µM
- CC50 at 24 h [12]: 60.1 µM
- CC50 at 48 h [13]: 22.8 µM
- selectivity ratio [14]: 5.5
- selectivity ratio [15]: 2.1

Compound: CC(C)Cc1ccc2c(Cl)cc(Cl)c(O)c2n1
- IC50 [16]: 0.49 µM
- CC50 at 48 h [17]: 19.4 µM

Compound: Cc1ccc2cc(/C=C3\NC(=O)N(Cc4ccccc4)C3=O)c(Cl)nc2c1
- EC50 [4]: 0.71 µM
- EC50 [5]: 0.52 µM

Compound: CCCCCCNCc1cc(Nc2ccnc3cc(Cl)ccc23)ccc1O
- IC50 [18]: 0.29 µM

Compound: CN(C)CCNC(=O)c1cc(Oc2ccccc2)nc2ccc(Cl)cc12
- EC50 [1]: 1.2 µM

Compound: C=C1CC[C@@H]2[C@](C)(CO)[C@H](O)CC[C@@]2(C)[C@@H]1C/C=C1/C(=O)OC[C@@H]1Oc1cccc2ccc(C)nc12
- CC50 [19]: > 100 µM

Compound: COc1c2ccoc2nc2c(OC)cccc12 [GAMMA-FAGARINE]
- EC50 [10]: < 5.85 µM

Compound: C=C1CC[C@@H]2[C@](C)(CO)[C@H](O)CC[C@@]2(C)[C@@H]1C/C=C1/C(=O)OC[C@@H]1Oc1c(Cl)cc(Cl)c2cccnc12
- CC50 [19]: > 100 µM
- CC50 [20]: > 100 µM

Compound: CCCCN(CCCC)Cc1cc(Nc2ccnc3cc(Cl)ccc23)ccc1O
- IC50 [18]: 0.72 µM
- selectivity ratio [21]: > 130

Compound: CCN(CC)Cc1cc(Nc2ccnc3cc(Cl)ccc23)ccc1O [AMODIAQUINE]
- selectivity ratio [21]: 37

Compound: CC(C)c1ccc2c(Cl)cc(Cl)c(O)c2n1
- IC50 [16]: 3.03 µM
- CC50 at 48 h [17]: 16.1 µM

Compound: O=C(O)c1ccc2ccc(/C=C/c3ccc(O)c(O)c3)nc2c1O
- IC50 [3]: 2.4 µM

Compound: CCN(CC)Cc1cc(Nc2ccnc3cc(I)ccc23)ccc1O
- IC50 [18]: 0.64 µM
- selectivity ratio [21]: > 130

Compound: O=C(NCc1ccc(O)c(O)c1)c1ccc2ccc(C(=O)O)c(O)c2n1
- IC50 [3]: 5 µM

Compound: O=C1N/C(=C\c2cc3ccccc3nc2Cl)C(=O)N1CCc1ccccc1
- EC50 [4]: 2.92 µM
- EC50 [5]: 0.52 µM

Compound: CCCCCCCCN(C)Cc1cc(Nc2ccnc3cc(I)ccc23)ccc1O
- IC50 [18]: 0.26 µM
- selectivity ratio [21]: > 100

Compound: COc1cc(OC)c2ccc(-c3cccc([N+](=O)[O-])c3)nc2c1
- IC50 [22]: 18.5 µM

Compound: COc1c2ccc(O)cc2nc2occc12 [CONFUSAMELINE]
- EC50 [10]: < 5.85 µM

Compound: CN(C)CCNC(=O)c1cc(Oc2ccccc2)nc2ccc(F)cc12
- EC50 [1]: 0.6 µM

Compound: COc1ccc2cc(/C=C3\NC(=O)N(CCc4ccccc4)C3=O)c(Cl)nc2c1
- EC50 [4]: 0.46 µM
- EC50 [5]: 0.52 µM

Compound: CC(C)[C@H]1C(=O)OC[C@@H](NC(=O)c2nc3ccccc3cc2O)C(=O)N2CCCC[C@H]2C(=O)NCC(=O)N(C)CC(=O)N(C)[C@@H](C(C)C)C(=O)OC[C@@H](NC(=O)c2nc3ccccc3cc2O)C(=O)N2CCCC[C@H]2C(=O)NCC(=O)N(C)CC(=O)N1C
- IC50 [23]: 0.00013 µM

Compound: CC(C)Oc1ccc2cc(/C=C3\NC(=O)N(CCc4ccccc4)C3=O)c(Cl)nc2c1
- EC50 [4]: 0.33 µM
- EC50 [5]: 0.52 µM

Compound: COc1ccc2nc(Cl)c(/C=C3\NC(=O)N(CCc4ccccc4)C3=O)cc2c1
- EC50 [4]: 1.01 µM
- EC50 [5]: 0.52 µM

Compound: Cc1cccc2cc(/C=C3\NC(=O)N(CCc4ccccc4)C3=O)c(Cl)nc12
- EC50 [4]: 0.5 µM
- EC50 [5]: 0.52 µM

Compound: CN(C)CCNC(=O)c1cc(Oc2ccccc2)nc2ccccc12
- EC50 [1]: 0.4 µM
- CC50 [24]: 73.7 µM
- selectivity ratio [2]: 184

Compound: Cc1ccc2cc(/C=C3\NC(=O)N(CCc4ccccc4)C3=O)c(Cl)nc2c1
- EC50 [4]: 2.55 µM
- EC50 [5]: 0.52 µM

Compound: O=C1N/C(=C\c2cccc3ccccc23)C(=O)N1CCc1ccccc1
- EC50 [4]: 1.93 µM
- EC50 [5]: 0.52 µM

Compound: O=C1N/C(=C\c2cc3ccccc3nc2Cl)C(=O)N1Cc1ccccc1
- EC50 [4]: 50.6 µM
- EC50 [5]: 0.52 µM

Compound: CCN(CC)CCCC(C)Nc1ccnc2cc(Cl)ccc12 (centres undefined) [CHLOROQUINE]
- CC50 [25]: 250 µM

Compound: Cc1ccc2nc(Cl)c(/C=C3\NC(=O)N(Cc4ccccc4)C3=O)cc2c1
- EC50 [4]: 5.54 µM
- EC50 [5]: 0.52 µM

Compound: CCN(CC)CCNC(=O)c1cc(OC(C)C)nc2ccccc12
- CC50 [24]: 11.2 µM

Compound: CCN(CCO)CCCC(C)Nc1ccnc2cc(Cl)ccc12 (centres undefined) [HYDROXYCHLOROQUINE]
- CC50 [25]: 273 µM

Compound: CCN(CC)Cc1cc(Nc2c(Oc3ccccc3)cnc3cc(Cl)ccc23)ccc1O
- IC50 [18]: 0.73 µM

Compound: Cc1cc(C)c2c(c1)N[C@H](c1cccc(N)c1)C[C@@H]2N1CCCC1=O
- IC50 [9]: 50 µM
